Active and inactive are the calls of the source. No cut-off for these calls is given here.
Assays:
Pro-cathepsin H = target: T1, Pro-cathepsin H (Homo sapiens, UniProt P09668); test: Inhibition constant for the non time dependent inhibition of cathepsin H
T1 sequence (P09668 whole entry): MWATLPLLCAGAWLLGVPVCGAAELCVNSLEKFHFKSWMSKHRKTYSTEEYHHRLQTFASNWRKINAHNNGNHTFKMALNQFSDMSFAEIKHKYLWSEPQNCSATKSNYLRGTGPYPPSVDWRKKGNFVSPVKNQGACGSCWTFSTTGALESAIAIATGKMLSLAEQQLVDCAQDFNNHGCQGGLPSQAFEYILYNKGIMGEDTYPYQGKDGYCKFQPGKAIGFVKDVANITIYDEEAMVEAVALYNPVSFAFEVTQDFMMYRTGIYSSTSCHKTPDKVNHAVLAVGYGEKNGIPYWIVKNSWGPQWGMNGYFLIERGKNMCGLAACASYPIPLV

[1] = target: Procathepsin L (Homo sapiens) (UniProt P07711); test: Evaluated for second-order rate constants for the inactivation of mammalian lysosomal cathepsin L.
Procathepsin L (Homo sapiens), sequence (P07711 114-333 limits assumed): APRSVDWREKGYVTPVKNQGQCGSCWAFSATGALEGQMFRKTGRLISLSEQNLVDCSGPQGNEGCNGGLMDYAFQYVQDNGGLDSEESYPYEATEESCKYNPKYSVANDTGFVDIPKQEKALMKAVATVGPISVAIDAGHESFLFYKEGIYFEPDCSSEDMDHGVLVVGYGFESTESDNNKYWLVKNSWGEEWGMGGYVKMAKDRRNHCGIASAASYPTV

Papain (Carica papaya) [2] = target: T2, Papain (Carica papaya) (UniProt P00784); test: Second-order rate constants for the inactivation of papain (vacuolar plant enzyme)
T2 sequence (whole entry): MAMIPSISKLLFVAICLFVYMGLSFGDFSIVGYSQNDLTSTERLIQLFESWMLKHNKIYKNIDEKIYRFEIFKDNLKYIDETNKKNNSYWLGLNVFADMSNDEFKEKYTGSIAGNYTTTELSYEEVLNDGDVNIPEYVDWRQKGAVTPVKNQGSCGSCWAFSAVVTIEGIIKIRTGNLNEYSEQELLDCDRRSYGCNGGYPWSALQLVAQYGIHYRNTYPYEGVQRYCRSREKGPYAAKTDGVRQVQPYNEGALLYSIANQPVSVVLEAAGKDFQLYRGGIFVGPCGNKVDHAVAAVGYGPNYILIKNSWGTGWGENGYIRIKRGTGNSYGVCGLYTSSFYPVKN
In short: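 Papain with L-BAPA (405 nm) in 50 mM phosphate pH 6.5, 5 mM EDTA, 5 mM cysteine, or with Z-Phe-Arg-AMC in phosphate pH 6.5 with DTT, EDTA, Brij 35; 25 °C. kobs at 3–7 inhibitor concentrations, continuous or dilution assay; k2nd = ki/Ki, or from linear kobs vs [I] when unsaturated; substrate-corrected (Km 2.5 mM L-BAPA, 0.09 mM Z-Phe-Arg-AMC).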

Cathepsin B (Bos taurus) = Cathepsin B (Bos taurus) (UniProt P07688); test: Evaluated for second-order rate constants for the inactivation of mammalian lysosomal cathepsin B.
Papain (Carica papaya) [3] = target: T2, Papain (Carica papaya); test: Second-order rate constants for the inactivation of papain at pH 6.5(vascular plant enzyme)
In short: (§1)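 Papain (0.5 mg mL-1) with 1.4–1.5 mM L-BAPA, read at 405 nm, 25 °C. Buffers: 50 mM citrate for pH 4–6, phosphate for pH 6–8, borate for pH 8–9. kobs came from continuous or dilution assays at 3–7 inhibitor concentrations. k_i/K_i came from a hyperbolic or linear fit, corrected to zero substrate (Km 2.5 mM).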

Papain (Carica papaya) [4] = target: T2, Papain (Carica papaya); test: Second-order rate constants for the inactivation of papain at pH 8(vascular plant enzyme); in short: as §1
Papain (Carica papaya) [5] = target: T2, Papain (Carica papaya); test: Second-order rate constants for the inactivation of papain at pH 4 (vascular plant enzyme); in short: as §1
[6] = target: T3, Calpain-2 catalytic subunit (Sus scrofa, UniProt P43367); test: Inhibition constant for the non time dependent inhibition of Calpain 2
T3 sequence (P43367 whole entry): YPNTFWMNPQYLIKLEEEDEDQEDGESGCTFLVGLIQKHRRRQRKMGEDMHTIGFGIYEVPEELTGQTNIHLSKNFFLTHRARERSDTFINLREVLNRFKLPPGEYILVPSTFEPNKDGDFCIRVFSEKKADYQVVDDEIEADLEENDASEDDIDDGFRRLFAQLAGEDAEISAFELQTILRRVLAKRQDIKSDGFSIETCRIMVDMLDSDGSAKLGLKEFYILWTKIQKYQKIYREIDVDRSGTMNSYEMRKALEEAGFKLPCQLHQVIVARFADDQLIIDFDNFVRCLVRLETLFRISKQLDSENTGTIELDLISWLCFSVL
In short: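 Calpain I or II with Suc-Leu-Tyr-AMC in 50 mM Tris pH 7.5, 5 mM CaCl2, 2.5 mM EDTA, 2.5 mM DTT. Enzyme preincubated in buffer 30 min, assayed at 25 °C, fluorescence 460 nm (excitation 380 nm). Ki from Dixon plots, corrected to zero substrate with Km 0.4 mM (calpain I) or 0.22 mM (calpain II).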

Papain (Carica papaya) [7] = target: T2, Papain (Carica papaya); test: Second-order rate constants for the inactivation of papain (vascular plant enzyme); no inhibition

Row | Compound | ki/Ki [1] [M⁻¹ s⁻¹] | ki/Ki (Papain (Carica papaya) [2]) [M⁻¹ s⁻¹] | ki/Ki (Cathepsin B (Bos taurus)) [M⁻¹ s⁻¹] | further results
1 | CCOC(=O)C1NC1C(=O)N[C@@H](CC(C)C)C(=O)OCc1ccccc1 (some centres undefined) | 52.2 | 3.57 | 0.683 | Ki (Pro-cathepsin H): 260 µM; ki/Ki (Papain (Carica papaya) [3]): 2.8 M⁻¹ s⁻¹; ki/Ki (Papain (Carica papaya) [4]): 0.4 M⁻¹ s⁻¹; ki/Ki (Papain (Carica papaya) [5]): 13.1 M⁻¹ s⁻¹
2 | CCOC(=O)[C@H]1N[C@@H]1C(=O)N[C@@H](CC(C)C)C(=O)N1CCC[C@H]1C(=O)OCc1ccccc1 | 35.7 | 3.78 | 6.75 | –
3 | CCOC(=O)C1C(C(=O)OCC)N1C(=O)[C@H](CC(C)C)NC(=O)OCC1c2ccccc2-c2ccccc21 (some centres undefined) | 1.65 | 1.08 | – | –
4 | CC[C@H](C)C(NC(=O)[C@@H]1N[C@H]1C(=O)NCC(C)C)C(=O)N1CCCC1C(=O)O (single isomer, unassigned) | 50 | – | 13 | ki/Ki (Papain (Carica papaya) [7]): inactive
5 | CCOC(=O)[C@@H]1[C@@H](C(=O)OCC)N1C(=O)CNC(=O)CNC(=O)OCc1ccccc1 | 5.28 | 4.95 | 6.48 | –
6 | CCOC(=O)[C@@H]1N[C@H]1C(=O)N[C@@H](CC(C)C)C(=O)O | – | 1.05 | – | –
7 | CC(C)CCNC(=O)[C@H](CC(C)C)NC(=O)[C@H]1N[C@@H]1C(=O)O | – | 0.167 | – | –
8 | CCOC(=O)[C@@H]1[C@@H](C(=O)OCC)N1C(=O)[C@H](C)NC(=O)OC(C)(C)C | – | 0.717 | – | –
9 | CCOC(=O)C1NC1C(=O)N[C@H](CC(C)C)C(=O)NCCC(C)C (some centres undefined) | – | 55 | – | –
10 | CCOC(=O)C1NC1C(=O)OCC (centres undefined) | – | – | – | ki/Ki (Papain (Carica papaya) [5]): 1.02 M⁻¹ s⁻¹
11 | CCOC(=O)C1C(C(=O)O)N1C(=O)[C@H](Cc1ccccc1)NC(=O)OC(C)(C)C (some centres undefined) | 3.13 | 8.42 | 20.5 | –
12 | CC(C)CCNC(=O)C(CC(C)C)NC(=O)[C@@H]1N[C@H]1C(=O)O (single isomer, unassigned) | – | 0.167 | – | –
13 | CCOC(=O)C1NC1C(=O)N[C@@H](CC(C)C)C(=O)NCCC(C)C (some centres undefined) | – | 3 | – | –

Now from value to compound, other results behind:

Row | ki/Ki [1] [M⁻¹ s⁻¹] | ki/Ki (Papain (Carica papaya) [2]) [M⁻¹ s⁻¹] | ki/Ki (Cathepsin B (Bos taurus)) [M⁻¹ s⁻¹] | Compound | further results
14 | 3.65 | 2.85 | 2.03 | CCOC(=O)[C@@H]1[C@@H](C(=O)N[C@@H](CC(C)C)C(=O)OCc2ccccc2)N1C(=O)[C@H](Cc1ccccc1)NC(=O)OC(C)(C)C | Ki (Pro-cathepsin H): 93 µM
15 | 53.9 | 2.48 | 4 | CCOC(=O)C1C(C(=O)OCc2ccccc2)N1C(=O)CNC(=O)[C@H](CC(C)C)NC(=O)OC(C)(C)C (some centres undefined) | –
16 | 0.483 | 2.95 | 2.08 | CCOC(=O)[C@@H]1[C@@H](C(=O)OCC)N1C(=O)[C@H](Cc1ccccc1)NC(=O)[C@H](C)NC(=O)OCc1ccccc1 | –
17 | 5.25 | 8.72 | 7.02 | CCOC(=O)[C@@H]1[C@@H](C(=O)OCC)N1C(=O)[C@H](C)NC(=O)[C@H](Cc1ccccc1)NC(=O)CNC(=O)OCc1ccccc1 | –
18 | 4.68 | 20.5 | 7.38 | CCOC(=O)C1C(C(=O)OCc2ccccc2)N1C(=O)[C@H](C)NC(=O)[C@H](Cc1ccccc1)NC(=O)OC(C)(C)C (some centres undefined) | –
19 | 5.23 | 3.75 | 4.28 | CCOC(=O)[C@H]1[C@H](C(=O)N[C@@H](CC(C)C)C(=O)OCc2ccccc2)N1C(=O)[C@H](Cc1ccccc1)NC(=O)OC(C)(C)C | Ki (Pro-cathepsin H): 137 µM; Ki [6]: 42 µM
20 | – | 1.27 | – | CCOC(=O)C1C(C(=O)OCc2ccccc2)N1C(=O)[C@H](Cc1ccccc1)NC(=O)OC(C)(C)C (some centres undefined) | –
21 | 7.82 | 22.8 | 7.58 | CCOC(=O)[C@@H]1[C@@H](C(=O)OCC)N1C(=O)[C@H](C)NC(=O)[C@@H](Cc1ccccc1)NC(=O)OC(C)(C)C | –
22 | 0.55 | 0.35 | 0.367 | CCOC(=O)[C@H]1[C@H](C(=O)OCC)N1C(=O)[C@H](Cc1ccccc1)NC(=O)C(C)NC(=O)OCc1ccccc1 (single isomer, unassigned) | –
23 | 98.3 | 12.8 | 32.3 | CCOC(=O)[C@H]1[C@H](C(=O)N[C@@H](CC(C)C)C(=O)N2CCCC2C(=O)OCc2ccccc2)N1C(=O)[C@H](Cc1ccccc1)NC(=O)OC(C)(C)C (some centres undefined) | –
24 | 0.267 | 0.7 | 0.3 | CCOC(=O)[C@H]1[C@H](C(=O)OCC)N1C(=O)C(Cc1ccccc1)NC(=O)OC(C)(C)C (single isomer, unassigned) | –
25 | – | 5.35 | 7.5 | CCOC(=O)[C@@H]1[C@@H](C(=O)N[C@@H](CC(C)C)C(=O)N2CCCC2C(=O)OCc2ccccc2)N1C(=O)[C@H](Cc1ccccc1)NC(=O)OC(C)(C)C (some centres undefined) | –

From ChEMBL document CHEMBL1132578, “New peptidic cysteine protease inhibitors derived from the electrophilic alpha-amino acid aziridine-2,3-dicarboxylic acid” (J Med Chem, 1999)
